# Measurements reported in ChEMBL document CHEMBL1165856, “Naftifine-analogues as anti-Trypanosoma cruzi agents” (Eur J Med Chem, 2010).
# What was measured:
# Trypanosoma cruzi [1] = experiment: Antitrypanosomal activity against Trypanosoma cruzi Tulahuen 2 at 25 uM; format: functional
# In short: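 Tulahuen 2 epimastigotes (8 × 10⁶ cells/mL, 28 °C, BHI-tryptose with 5% FBS) were exposed to a single drug concentration, with final DMSO ≤0.4% and a vehicle control. Percent growth inhibition = {1 − [(Ap − A0p)/(Ac − A0c)]} × 100, using A600 of drug and control cultures at day 0 and day 5.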
# Candida albicans = experiment: Antifungal activity against Candida albicans ATCC 10231 after 48 hrs; format: functional; settings: ATCC 10231, 48 h
# In short: (§1)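 CLSI M27-A2 broth microdilution in RPMI 1640 buffered to pH 7.0 with MOPS. Inoculum is 10³ CFU/mL from Sabouraud-grown yeasts. Compound is two-fold serially diluted, final DMSO ≤1%. Incubated at 35 °C in a moist, dark chamber and read visually at 48 h. MIC is the lowest concentration giving total growth inhibition.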
# Candida tropicalis = experiment: Antifungal activity against Candida tropicalis C 131 2000 after 48 hrs; format: functional; settings: Candida tropicalis, C 131 2000, 48 h; for MIC: read-out: MIC; in short: as §1
# Saccharomyces cerevisiae = experiment: Antifungal activity against Saccharomyces cerevisiae ATCC 9763 after 48 hrs; format: functional; settings: ATCC 9763, 48 h; in short: as §1
# Cryptococcus neoformans = experiment: Antifungal activity against Cryptococcus neoformans ATCC 32264 after 48 hrs; format: functional; settings: Cryptococcus neoformans, ATCC 32264, 48 h; for MIC: read-out: MIC; in short: as §1
# Aspergillus fumigatus = experiment: Antifungal activity against Aspergillus fumigatus ATCC 26934 after 48 hrs; format: functional; settings: ATCC 26934, 48 h
# In short: (§2)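 Aspergillus spp. were tested by CLSI M38-A broth microdilution in RPMI 1640 with MOPS at pH 7.0. Spore inoculum is 10³ CFU/mL, with two-fold compound dilutions and final DMSO ≤1%. Incubated at 35 °C in a moist, dark chamber. MIC is read visually as total growth inhibition, at a time set by growth of the control fungus.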
# Aspergillus flavus = experiment: Antifungal activity against Aspergillus flavus ATCC 9170 after 48 hrs; format: functional; settings: ATCC 9170, 48 h; in short: as §2
# Aspergillus niger = experiment: Antifungal activity against Aspergillus niger ATCC 9029 after 48 hrs; format: functional; settings: ATCC 9029, 48 h; in short: as §2
# Nannizzia gypsea = experiment: Antifungal activity against Microsporum gypseum C 115 after 48 hrs; format: functional; settings: C 115, 48 h
# In short: (§3)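 Dermatophytes were tested by CLSI M38-A microdilution in MOPS-buffered RPMI 1640 at pH 7.0. Inoculum is 10³ CFU/mL, with two-fold serial compound dilutions and final DMSO ≤1%. Trays are kept at 28–30 °C in a moist, dark chamber. MIC is the lowest concentration with total growth inhibition, read visually when control growth allows.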
# Trichophyton rubrum = experiment: Antifungal activity against Trichophyton rubrum C 113 after 48 hrs; format: functional; settings: C 113, 48 h; in short: as §3
# [2] = test system: Trichophyton mentagrophytes; experiment: Antifungal activity against Trichophyton mentagrophytes ATCC 9972 after 48 hrs; format: functional; settings: ATCC 9972, 48 h; in short: as §3
# Trypanosoma cruzi [3] = experiment: Antitrypanosomal activity against Trypanosoma cruzi Tulahuen 2; format: functional; settings: read-out: ID50 (the source's name)
# In short: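 Epimastigotes were grown at 28 °C in BHI-tryptose with 5% FBS. Stationary-phase parasites are inoculated at 8 × 10⁶ cells/mL into medium containing increasing drug concentrations from DMSO stock (final DMSO ≤0.4%; vehicle control). Growth is followed by A600. ID50 is the concentration that halves the day-5 absorbance ratio relative to control.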
# [4] = Cytotoxicity against mouse J774 cells after 48 hrs by MTT assay; format: cell-based; settings: read-out: ID50
# In short: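 J-774 macrophages were seeded at 1 × 10⁵ cells/well in RPMI 1640 with 20% heat-inactivated FCS and left to attach for 48 h at 37 °C in 5% CO₂. Cells were then exposed to compounds for 48 h. MTT was added at 0.4 mg/mL final, formazan was dissolved in DMSO, and A595 was read. ID50 is the concentration cutting control absorbance by 50%, averaged over three experiments.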
# [5] = Selectivity index, ratio of ID50 for mouse J774 cells to ID50 for Trypanosoma cruzi Tulahuen 2; format: toxicity, cell-based; settings: J774 cells versus Trypanosoma cruzi Tulahuen 2
# In short: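 Selectivity index is the ID50 in J-774 macrophages (48 h MTT) divided by the ID50 against Tulahuen 2 epimastigotes (day-5 A600 growth).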
Compound,inhibition at 25 µM (Trypanosoma cruzi [1]) [%],MIC (Candida albicans) [µg/mL],MIC (Candida tropicalis) [µg/mL],MIC (Saccharomyces cerevisiae) [µg/mL],MIC (Cryptococcus neoformans) [µg/mL],MIC (Aspergillus fumigatus) [µg/mL],MIC (Aspergillus flavus) [µg/mL],MIC (Aspergillus niger) [µg/mL],MIC (Nannizzia gypsea) [µg/mL],MIC (Trichophyton rubrum) [µg/mL],MIC [2] [µg/mL],IC50 (Trypanosoma cruzi [3]) [µM],MFC (Nannizzia gypsea) [µg/mL],MFC (Trichophyton rubrum) [µg/mL],MFC [2] [µg/mL],CC50 at 48 h [4] [µM],selectivity ratio [5],other results
O=[N+]([O-])c1ccc2c(c1)c(OCc1ccccc1)nn2CCOCCN(CCC/C=C/c1ccccc1)CCOCCn1nc(OCc2ccccc2)c2cc([N+](=O)[O-])ccc21,0,,,,,,,,,,,,,,,,,
C=CCNC(=S)N/N=C/c1ccc2c(c1)[n+]([O-])c(C#N)c(N)[n+]2[O-],6,> 250,> 250,> 250,> 250,> 250,> 250,> 250,> 250,> 250,> 250,,,,,,,
Cc1c(C(=O)Nc2ccccc2)[n+]([O-])c2cc(CN3CCN(C/C=C/c4ccccc4)CC3)ccc2[n+]1[O-],,> 250,> 250,> 250,,> 250,> 250,> 250,125,125,125,25.4,> 250,> 250,> 250,,,
C=CCNC(=S)N/N=C/c1ccc2c(c1)[n+]([O-])c(C(=O)Nc1ccccc1)c(C)[n+]2[O-],0,> 250,> 250,> 250,250,> 250,> 250,> 250,250,250,250,,250,250,250,,,MFC (Cryptococcus neoformans): > 250 µg/mL
C=CCNC(=S)N/N=C/c1ccc2c(c1)[n+]([O-])c(C(=O)OCC)c(-c1ccccc1)[n+]2[O-],,,,,,,,,,,,7.5,,,,> 400,> 33.3,
C=CCNC(=S)N/N=C/c1ccc2c(c1)[n+]([O-])c(C)c(C)[n+]2[O-],21,> 250,> 250,> 250,> 250,> 250,> 250,> 250,> 250,> 250,> 250,,,,,,,
C=CCNC(=S)N/N=C/c1ccc2c(c1)=[N+]([O-])C(C)(C)[N+]=2[O-],,> 250,> 250,> 250,> 250,> 250,> 250,> 250,250,250,250,7.2,250,250,250,104,14.4,
CN(C/C=C/c1ccccc1)Cc1ccc2c(c1)[n+]([O-])c(C#N)c(N)[n+]2[O-],0,,,,,,,,,,,,,,,,,
N#Cc1c(N)[n+]([O-])c2ccc(CN3CCN(C/C=C/c4ccccc4)CC3)cc2[n+]1[O-],0,,,,,,,,,,,,,,,,,
CN(C/C=C/c1ccccc1)CCCCCn1nc(OCc2ccccc2)c2cc([N+](=O)[O-])ccc21,,,,,,,,,,,,7.8,,,,< 100,< 12.8,
CCOC(=O)c1c(-c2ccccc2)[n+]([O-])c2ccc(CN3CCN(C/C=C/c4ccccc4)CC3)cc2[n+]1[O-],,250,250,125,125,> 250,> 250,> 250,250,125,125,9.5,> 250,250,250,< 100,< 10.5,MFC (Candida albicans): > 250 µg/mL; MFC (Candida tropicalis): > 250 µg/mL; MFC (Saccharomyces cerevisiae): 250 µg/mL; MFC (Cryptococcus neoformans): 250 µg/mL
N#Cc1c2ccccc2[n+]([O-])n1CC/C=C\c1ccc(Cl)cc1,20,,,,,,,,,,,,,,,,,
[O-][n+]1onc2ccc(CN3CCN(C/C=C/c4ccccc4)CC3)cc21,14,,,,,,,,,,,,,,,,,
